Bioassay records as filed in PubChem.
An excerpt weighted towards active compounds, which were near 1.7% of everything screened.
MEX-5 binding = C. elegans MEX-5 TCR-2 RNA binding activity. Q9XUB2. MEX-5/FITC-TCR2 RNA binding, fluorescence polarization; active compounds read low. activity score (negative = inhibition of binding), % at 10 µM. 0.38% of 300,000 active. AID 1832;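 active means inhibition past about -25% in most replicates, and total fluorescence under double the plate's negative control median, limit read from the data; inconclusive means replicates evenly split on the limit, or fluorescence at least double controls; inactive means too little inhibition in most replicates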;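 further: 0% = DMSO and -100% = 5 µM competing unlabeled TCR2 RNA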
HCV NS3 hel inh = inhibitors of Hepatitis C virus NS3 helicase; NS3 helicase DNA unwinding, Cy5 molecular beacon fluorescence; inhibition, % at 10.9 µM; 0.56% of 290,000 active; AID 1800;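 active means inhibition above the mean of all tested compounds plus 3 SD, set per campaign, cut at about 35% in these data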;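 further: 0% = DMSO wells and 100% = thioflavine S control wells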
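Measured by: Cy5 fluorescence, 0 and 60 min reads / Assay system: NS3 helicase fragment of HCV / Control set: low DMSO, high thioflavine S at 110 µM / Times: 1 h reaction at 25 °C, ATP-initiated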
EBV gp42 inh = inhibitors of Epstein-Barr virus glycoprotein 42 | Q1HVG2 | Fluorescence polarization binding assay, mP read-out | inhibition, % (tested at 21.74 µM) | 0.42% of 220,000 active; in the data active means inhibition above about 50%
Target sequence (Q1HVG2 whole entry, looked up): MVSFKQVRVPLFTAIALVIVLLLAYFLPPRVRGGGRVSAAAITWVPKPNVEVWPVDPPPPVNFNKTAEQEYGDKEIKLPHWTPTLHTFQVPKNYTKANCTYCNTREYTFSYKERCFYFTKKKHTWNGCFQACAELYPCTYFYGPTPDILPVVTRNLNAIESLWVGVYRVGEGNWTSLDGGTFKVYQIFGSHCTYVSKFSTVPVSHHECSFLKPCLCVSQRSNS
HCV core dimer = blocks dimerization of HCV core protein | TR-FRET GST/Flag-core106 dimerization, 1536-well | inhibition, % at 5 µM | AID 1899 | 0.33% of 300,000 active;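 active means inhibition above the mean of all tested compounds plus 3 SD, set per screening campaign, cut at about 45% in these data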
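Assay system: tagged HCV core106 pair (GST and Flag); medium: KF-containing HEPES buffer, pH 7.45, DTT, CHAPS, BSA; also added: Eu donor and XL665 acceptor anti-tag antibodies; dosing: 5 µM single dose; timing: compound-protein-antibody incubation 4 h at 22.5 °C; signal: TR-FRET 671 and 617 nm emission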
ZTA DNA inh = ZTA (EBV) inhibition in EBNA-1 counter-screen | P03206 | ZTA-DNA binding, fluorescence polarization | inhibition, % at 11 µM | 0.15% of 320,000 active | AID 2234; in the data active means inhibition above about 33%
Target sequence (P03206 whole entry, looked up): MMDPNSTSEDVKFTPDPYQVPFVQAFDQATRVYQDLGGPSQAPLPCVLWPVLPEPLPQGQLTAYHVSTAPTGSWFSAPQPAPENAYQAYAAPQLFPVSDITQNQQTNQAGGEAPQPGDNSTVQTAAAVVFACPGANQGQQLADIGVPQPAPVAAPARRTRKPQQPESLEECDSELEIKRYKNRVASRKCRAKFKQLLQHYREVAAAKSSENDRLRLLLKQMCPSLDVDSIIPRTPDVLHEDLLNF
EBNA-1 inh = blocks EBNA-1 binding to DNA; EBNA-1 DNA binding, fluorescence polarization; inhibition, % at 14.8 µM; 0.34% of 300,000 active; AID 1950; in the data active means inhibition above about 28%
NS3 hel confirm = HCV NS3 helicase inhibition, confirmation assay; shares compounds with HCV NS3 hel inh; NS3 helicase DNA unwinding, Cy5 molecular beacon fluorescence; inhibition, % at 10.9 µM; 31% of 1,600 active;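 active means inhibition above the mean of all tested compounds plus 3 SD, cutoff set per campaign, cut at about 36% in these data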
DNA FID counter = counter-screen for HCV NS3 helicase inhibitors: DNA intercalator displacement | shares compounds with HCV NS3 hel inh | DNA fluorescent intercalator displacement, fluorescence | inhibition, % at 7.9 µM | 4% of 1,600 active | AID 1945; in the data active means inhibition above about 37%;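 further: 0% = vehicle and 100% = reference compound; higher means more displacement of ethidium bromide from the DNA hairpin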
DNA FID DR = DNA intercalator displacement in dose response. shares compounds with HCV NS3 hel inh. fluorescent intercalator displacement from DNA, fluorescence. IC50, µM. 120 tested, under 10 active; call rule not given here
* marks the source's active call; other numbers are inactive results; ? = inconclusive; · = no result given; + = active, no number.

SMILES	MEX-5 binding	HCV NS3 hel inh	EBV gp42 inh	HCV core dimer	ZTA DNA inh	EBNA-1 inh	NS3 hel confirm	DNA FID counter	others
CCOc1ccc(/C(O)=C2/C(=O)C(=O)N(c3nc(C)c(C)s3)C2c2ccco2)cc1 (stereo unspecified)	-2	51*	-1	15	-7	-1	55*	19	DNA FID DR=>79
COc1ccc(N(CC(=O)N2CCN(C)CC2)S(=O)(=O)c2cc(C)ccc2OC)cc1Cl	-2	-17	·	1	4	1	·	·
CCOC(=O)c1ccc(N2C(=O)C(O)=C(C(C)=O)C2c2ccc([N+](=O)[O-])cc2)cc1 (stereo unspecified)	4	45*	·	-3	0	-10	36*	-23
CC(/C=C1\SC(=S)N(C(C(=O)O)C(C)C)C1=O)=C\c1ccccc1 (stereo unspecified)	0	36*	3	24	18	-6	68*	27
CC1CCCCC1NC(=O)C1CCCN(S(=O)(=O)c2ccc(-n3cnnn3)cc2)C1 (stereo unspecified)	0	-1	·	6	16	11	·	·
CCOC(=O)CC(=O)CSc1nc2c(c(-c3cccs3)c1C#N)CCC2	-2	41*	-30	12	9	-8	4	-3
Cc1ccc(-n2nc3ccc(N)cc3n2)cc1C	0	70*	·	-1	-26	-13	-9	28
O=C(c1ccco1)N(CCC(c1ccccc1)c1ccco1)Cc1ccccc1 (stereo unspecified)	4	50*	-19	41	3	-6	21	-20
COc1ccc(CN2C(=O)c3cccnc3C2=O)cc1S(=O)(=O)N(C)c1ccc(C)cc1	-2	-18	·	-1	-4	-2	·	·
O=C(Nc1ccccc1)c1ccc2nc(-c3ccco3)c(-c3ccco3)nc2c1	-1	46*	-4	75*	-27	0	78*	53*
O=C1CCCC2=C1C(c1ccc(Br)cc1)c1c([nH]c(=S)[nH]c1=O)N2 (stereo unspecified)	1	20	-10	-2	5	9	·	·
CCOC(=O)CCSc1nc(-c2ccc3c(c2)OCO3)cc(C(F)(F)F)c1C#N	-1	-4	-20	-2	-4	-3	·	·
c1coc(-c2nc(-c3ccco3)c(-c3ccco3)nc2-c2ccco2)c1	3	116*	63*	73*	76*	38*	93*	38*
N=c1c(C(=O)NCC2CCCO2)cc2c(=O)n3ccccc3nc2n1Cc1ccccc1 (stereo unspecified)	0	8	·	4	1	17	·	·
C/C(CC(=O)N1CCCC1)=N\NC(=O)c1cc2ccccc2cc1O	0	45*	15	0	-5	-14	5	-5
CCCOc1ccc(C2C(C(=O)c3ccc(C)o3)=C(O)C(=O)N2Cc2cccnc2)cc1 (stereo unspecified)	0	7	-25	5	-5	-14	·	·
COc1ccc(S(=O)(=O)N2CCCOC2CNC(=O)C(=O)NCCCN2CCOCC2)cc1 (stereo unspecified)	-2	-2	·	0	-5	-4	·	·
Cc1[nH]c(C)c(S(=O)(=O)N(Cc2ccccc2)C(C)(C)C)c1C(=O)N1CCCC1	1	38*	·	-7	1	-7	-10	-33
O=C(CCN1C(=O)/C(=C/c2cccs2)SC1=S)Nc1cccc(C(=O)O)c1	5	36*	·	-1	-9	-6	58*	4
COc1ccc(NS(=O)(=O)c2ccc(C)c(C(=O)NNC(=O)c3ccccc3O)c2)cc1	-7	·	·	-1	23	-1	·	·
O=C(NCC1CCCO1)c1onc(CSc2ccccc2)c1C(=O)O (stereo unspecified)	0	-1	-15	12	-5	4	·	·
Cc1cccc(N2CCN(C(=O)Cc3ccccc3[N+](=O)[O-])CC2)c1C	-1	-3	·	15	7	15	·	·
CC(NC(=O)C1CCN(S(=O)(=O)c2ccc(Br)s2)CC1)c1ccccc1 (stereo unspecified)	-1	-3	·	-1	-6	-10	·	·
CCN(CC)S(=O)(=O)c1ccc(NC(=O)COC(=O)c2ccc(NC(=O)CC#N)cc2)cc1	3	41*	-6	25	-20	-6	11	16
O=c1[nH]c(=S)[nH]c2c1C(c1ccc(Br)cc1)c1c([nH]c(=S)[nH]c1=O)O2	-71*	43*	·	30	67*	31*	75*	5
SMILES	MEX-5 binding	HCV NS3 hel inh	EBV gp42 inh	HCV core dimer	ZTA DNA inh	EBNA-1 inh	NS3 hel confirm	DNA FID counter	others
Cc1ccc(C)n1Cc1ccc(C(=O)O)cc1	·	38*	7	-47	85*	29*	80*	-1
CCCCn1c(N)c(N(CCC(C)C)C(=O)CCCc2nc3ccccc3s2)c(=O)[nH]c1=O	2	38*	·	-9	6	0	3	-35
O=C(CCCc1c[nH]c2ccccc12)Nc1ncccc1O	0	1	·	·	·	·	·	·
CCCCC(CC)CNC(=O)CC1Nc2c3ccccc3nc(=S)n2C1=O (stereo unspecified)	1	17	-4	9	-6	1	·	·
CC1CCN(C(=O)/C(=C\c2ccco2)NC(=O)c2ccccc2)CC1	1	10	·	-1	-1	6	·	·
COc1ccc(-n2cccc2/C=C2\C(=N)N3N=C(c4ccco4)SC3=NC2=O)cc1	1	42*	76*	48*	2	6	71*	-14	DNA FID DR=>79
CC(=O)Nc1ccc(S(=O)(=O)NNC(=O)COc2ccc(Cl)cc2Cl)cc1	1	37*	-17	-1	-8	-5	11	4
COc1ccc(C2C(C(=O)c3cccs3)=C(O)C(=O)N2c2cccc(C)n2)cc1 (stereo unspecified)	2	8	-5	2	-11	9	·	·
Cc1cc(C)c(NC(=O)COC(=O)c2cccc3c2C(=O)c2ccccc2C3=O)c(C)c1	2	-15	-10	16	-12	-15	·	·
Cc1nc(Nc2ccc(S(N)(=O)=O)cc2)oc1C	0	81*	-12	0	2	3	-13	1
O=C1COc2ccc(C(=O)COC(=O)c3ccccc3[N+](=O)[O-])cc2N1	-5	·	·	7	2	-1	·	·
CC(C)OC(=O)/C(=C/c1ccco1)c1ccccc1	1	61*	-6	2	-3	7	-19	-9
COc1ccc(CN(C(=O)Cc2c[nH]c3ccccc23)C(C(=O)NC2CCCCC2)c2ccc(C)o2)cc1 (stereo unspecified)	3	65*	-8	10	-13	-8	11	-22
COc1ccc(CC(=O)O/N=C(\N)c2ccccc2)cc1OC	-1	0	·	4	5	3	·	·
COc1ccc(C=O)c(OC)c1	-1	3	1	-3	-13	3	·	·
CN(C)c1ccc(/C=N/NC(=O)C(O)(c2ccccc2)c2ccccc2)o1	-2	65*	5	7	15	-6	-31	-31
